Reference: ChEMBL document CHEMBL3120138, “Glucocorticoid receptor modulators informed by crystallography lead to a new rationale for receptor selectivity, function, and implications for structure-based design” (J Med Chem, 2014)
The source made the active and inactive calls. The calls are words filed in the database; no cut-off is given here.

Key:
[1] = Clearance in Sprague-Dawley rat at 3 mg/kg, iv; type: ADME, organism-based; set-up: dose 3 mg/kg, route intravenous; details: in vivo
Outline: (§1)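 Cannulated male Sprague-Dawley rats, fasted overnight, given a single 3 mpk dose at t = 0. The iv vehicle was 20% microemulsion/80% DI water and the po vehicle CMC/tween in DI water. Plasma was analysed for parent compound by LC/MS-MS, and exposure, half-life, Vd, clearance and bioavailability were calculated.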

[2] = tested on: Rattus norvegicus; assay: Antiinflammatory activity in Lewis rat collagen-induced arthritis model assessed as reduction of joint inflammation at 30 mg/kg, po administered for 15 days; type: functional, organism-based; set-up: dose 30 mg/kg
Outline: (§2)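 Female Lewis rats received collagen injected at the tail base, and disease developed over 14 d. Responding rats (groups of n = 10) were then dosed orally once daily for the next 15 d. Ankle/paw diameter was measured throughout the live phase and summarised as AUC. Hindpaw histology was scored blind from 0 (normal) to 5 (vehicle-level). Statistics used Student's t test vs vehicle, p < 0.01.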

[3] = Tmax in Lewis rat collagen-induced arthritis model at 3 to 30 mg/kg, po after 15 days; type: ADME, organism-based; set-up: dose 3-30 mg/kg, route oral; details: in vivo
[4] = Volume of distribution in Sprague-Dawley rat at 3 mg/kg, iv; type: ADME, organism-based; set-up: dose 3 mg/kg, route intravenous; details: in vivo; outline: as §1
[5] = tested on: Rattus norvegicus; assay: Antiinflammatory activity in Lewis rat collagen-induced arthritis model assessed as reduction of bone resorption at 30 mg/kg, po administered for 15 days; type: functional, organism-based; set-up: dose 30 mg/kg; outline: as §2
[6] = Antiinflammatory activity in PMA-differentiated human U937 cells assessed as inhibition of LPS-induced TNFalpha production incubated for 60 mins prior to LPS challenge measured after 24 hrs; type: functional, cell-based; details: U-937
Outline: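 U-937 cells (100 000/well) were differentiated with 20 nM PMA overnight at 37 °C, then refed with PMA-free medium. Cells were pretreated with compound for 60 min, then stimulated with LPS (stock 400 ng/mL) for 24 h at 37 °C. Secreted TNFα was measured by EIA/RIA. Ten-point half-log dilutions were used, each concentration in triplicate.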

[7] = Half life in Sprague-Dawley rat at 3 mg/kg, iv; type: ADME, organism-based; set-up: dose 3 mg/kg, route intravenous; details: in vivo; outline: as §1
[8] = tested on: Rattus norvegicus; assay: Antiinflammatory activity in Lewis rat collagen-induced arthritis model assessed as reduction of cartilage damage at 30 mg/kg, po administered for 15 days; type: functional, organism-based; set-up: dose 30 mg/kg; outline: as §2
[9] = tested on: Rattus norvegicus; assay: Antiinflammatory activity in po dosed Lewis rat collagen-induced arthritis model assessed as reduction in ankle diameter administered for 15 days measured during compound dosing; type: functional, organism-based; outline: as §2
[10] = tested on: Rattus norvegicus; assay: Antiinflammatory activity in Lewis rat collagen-induced arthritis model assessed as reduction of paw diameter AUC at 3 to 30 mg/kg, po administered for 15 days measured during compound dosing; type: functional, organism-based; outline: as §2
[11] = AUC in Sprague-Dawley rat at 3 mg/kg, po; type: ADME, organism-based; set-up: dose 3 mg/kg, route oral; details: plasma; outline: as §1

Q: With CC/C(=C1\c2ccccc2OCc2cccc(OC)c21)c1cccc(NS(C)(=O)=O)c1 as the compound, how does the clearance [1] read?
A: Its clearance is 56 mL/min/kg.

Q: What about the Activity [2] of the same compound?
A: Its Activity is “Active”.

Q: What about the Tmax [3] of the same compound?
A: The Tmax was 1 h.

Q: And the Vd [4]?
A: Its Vd is 7 L/kg.

Q: And the Activity [5]?
A: Its Activity is “Active”.

Q: What about the IC50 [6] of the same compound?
A: The IC50 was 19.1 nM.

Q: What about the half-life [7] of the same compound?
A: The half-life was 1.4 h.

Q: What about the Activity [8] of the same compound?
A: The Activity was “Active”.

Q: What about the Activity [9] of the same compound?
A: Its Activity is “Dose-dependent effect”.

Q: And the Activity [10]?
A: Its Activity is “Active”.

Q: And the AUC [11]?
A: Its AUC is 1300 ng·h/mL.
